Consider 2 compounds from ChEMBL document CHEMBL1143134, “The number and distances of positive charges of polyamine side chains in a series of perylene diimides significantly influence their ability to induce G-quadruplex structures and inhibit human telomerase” (Bioorg Med Chem, 2008).

Activity calls are given as the source filed them. No cut-off for these calls is given here.

Assay [1] addresses Telomerase reverse transcriptase (Homo sapiens) (UniProt O14746). Put plainly: Inhibition of human telomerase by TRAP assay. The method, boiled down: (§1)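 Cell-free modified TRAP assay using TSG4 primer and HeLa cell extract in TRAP buffer (20 mM Tris-HCl pH 8.3, 1.5 mM MgCl2, 68 mM KCl, 0.05% Tween 20, 1 mM EGTA). Compounds (2–20 µM) preincubated with primer for 2 h at 30 °C before extract was added. A 130-bp internal standard controls PCR efficiency. Percent inhibition from at least three independent experiments.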

For assay [2] the target is unchanged. Put plainly: Inhibition of human telomerase at 2 uM by TRAP assay. An outline of the steps:
as §1

Sequence of Telomerase reverse transcriptase (Homo sapiens) (O14746 whole entry): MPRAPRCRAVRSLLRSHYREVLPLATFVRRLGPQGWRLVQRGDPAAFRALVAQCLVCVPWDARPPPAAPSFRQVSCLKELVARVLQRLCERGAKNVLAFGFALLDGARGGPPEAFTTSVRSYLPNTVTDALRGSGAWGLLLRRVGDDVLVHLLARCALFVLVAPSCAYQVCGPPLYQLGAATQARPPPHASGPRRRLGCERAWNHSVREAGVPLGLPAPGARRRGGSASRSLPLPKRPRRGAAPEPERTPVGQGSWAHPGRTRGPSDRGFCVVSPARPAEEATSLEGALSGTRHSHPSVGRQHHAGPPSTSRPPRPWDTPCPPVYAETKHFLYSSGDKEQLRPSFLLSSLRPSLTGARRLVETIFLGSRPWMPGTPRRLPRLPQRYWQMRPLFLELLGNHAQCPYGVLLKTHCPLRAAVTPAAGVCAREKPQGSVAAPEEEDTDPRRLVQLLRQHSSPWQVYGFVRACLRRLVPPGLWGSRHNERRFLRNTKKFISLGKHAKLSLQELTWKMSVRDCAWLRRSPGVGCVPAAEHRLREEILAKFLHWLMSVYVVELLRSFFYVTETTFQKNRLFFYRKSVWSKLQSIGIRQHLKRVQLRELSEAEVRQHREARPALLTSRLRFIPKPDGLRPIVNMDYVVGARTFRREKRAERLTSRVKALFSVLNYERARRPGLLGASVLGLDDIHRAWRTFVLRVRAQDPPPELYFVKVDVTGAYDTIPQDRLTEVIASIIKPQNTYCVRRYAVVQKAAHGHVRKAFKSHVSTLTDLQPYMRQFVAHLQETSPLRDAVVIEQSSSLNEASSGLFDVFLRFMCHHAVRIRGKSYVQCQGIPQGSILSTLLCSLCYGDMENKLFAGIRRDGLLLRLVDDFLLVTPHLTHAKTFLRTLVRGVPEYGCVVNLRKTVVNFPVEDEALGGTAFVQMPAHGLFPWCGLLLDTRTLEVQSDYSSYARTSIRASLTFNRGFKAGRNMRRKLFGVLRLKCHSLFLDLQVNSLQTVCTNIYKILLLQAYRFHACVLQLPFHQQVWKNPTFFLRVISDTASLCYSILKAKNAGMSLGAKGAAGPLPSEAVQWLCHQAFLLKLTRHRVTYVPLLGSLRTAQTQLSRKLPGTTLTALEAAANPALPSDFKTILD

Regarding `CC(=O)NCCCNCCCCNCCN1C(=O)c2ccc3c4ccc5c6c(ccc(c7ccc(c2c37)C1=O)c64)C(=O)N(CCNCCCCNCCCNC(C)=O)C5=O`, the outcome in assay [1] was Active. As to `NCCCNCCCCNCCN1C(=O)c2ccc3c4ccc5c6c(ccc(c7ccc(c2c37)C1=O)c64)C(=O)N(CCNCCCCNCCCN)C5=O`, in assay [2], the inhibition (as a rule, the relative decrease from the control value, in per cent) worked out at 30%.
